Laboratory results published in ChEMBL document CHEMBL1124042, “Synthesis and potential antipsychotic activity of 1H-imidazo[1,2-c]pyrazolo[3,4-e]pyrimidines” (J Med Chem, 1988).

Tests used:
[1] = test system: Rattus norvegicus; experiment: Inhibition of locomotion in rats after the compound administered through perorally; assay type: functional; conditions: po
Method in brief: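 Oral dosing in rats, with spontaneous locomotor activity scored alongside ataxia. ED50 reported ± SEM.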

[2] = test system: Mus musculus; experiment: Inhibition of locomotor activity in mouse after intraperitoneal administration; assay type: functional; conditions: Mus musculus, ip; read-out: ED50
[3] = biological target: T1, Adenosine receptor A1 (Rattus norvegicus, UniProt P25099); experiment: Displacement of [3H]CHA (N6-Cyclohexyl adenosine) from adenosine A1 receptor in rat brain; assay type: tissue-based
T1 sequence (P25099 whole entry): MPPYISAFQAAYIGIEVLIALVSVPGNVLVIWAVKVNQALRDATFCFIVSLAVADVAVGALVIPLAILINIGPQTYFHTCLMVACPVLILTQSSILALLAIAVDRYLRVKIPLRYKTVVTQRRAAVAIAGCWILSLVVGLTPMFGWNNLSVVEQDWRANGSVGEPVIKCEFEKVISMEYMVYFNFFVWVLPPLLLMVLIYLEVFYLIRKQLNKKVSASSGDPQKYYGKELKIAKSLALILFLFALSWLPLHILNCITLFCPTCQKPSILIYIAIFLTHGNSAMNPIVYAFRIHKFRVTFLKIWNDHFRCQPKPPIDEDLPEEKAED
Method in brief: (§1)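 Rat brain radioligand displacement binding. IC50 values (μM) were derived by nonlinear regression from four or five concentrations of compound.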

[4] = biological target: T2, Adrenergic receptor alpha-2 (Rattus norvegicus, UniProt P22086+P19328+P22909); experiment: Displacement of [3H]clonidine from alpha-2 adrenergic receptor in rat brain; assay type: tissue-based; method in brief: as §1
T2 sequence (P22086 whole entry): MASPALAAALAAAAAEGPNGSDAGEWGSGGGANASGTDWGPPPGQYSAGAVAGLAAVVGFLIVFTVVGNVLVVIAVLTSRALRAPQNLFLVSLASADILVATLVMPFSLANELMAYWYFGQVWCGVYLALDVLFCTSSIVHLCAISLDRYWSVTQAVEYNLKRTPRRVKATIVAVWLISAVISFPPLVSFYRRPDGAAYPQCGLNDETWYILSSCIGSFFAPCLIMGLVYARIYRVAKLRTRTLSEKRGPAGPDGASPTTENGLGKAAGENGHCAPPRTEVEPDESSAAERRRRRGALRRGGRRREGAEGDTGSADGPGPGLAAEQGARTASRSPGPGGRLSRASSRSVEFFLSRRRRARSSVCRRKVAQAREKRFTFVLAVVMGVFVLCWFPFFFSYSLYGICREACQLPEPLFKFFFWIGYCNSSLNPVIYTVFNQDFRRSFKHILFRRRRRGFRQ
T2 sequence (P19328 whole entry): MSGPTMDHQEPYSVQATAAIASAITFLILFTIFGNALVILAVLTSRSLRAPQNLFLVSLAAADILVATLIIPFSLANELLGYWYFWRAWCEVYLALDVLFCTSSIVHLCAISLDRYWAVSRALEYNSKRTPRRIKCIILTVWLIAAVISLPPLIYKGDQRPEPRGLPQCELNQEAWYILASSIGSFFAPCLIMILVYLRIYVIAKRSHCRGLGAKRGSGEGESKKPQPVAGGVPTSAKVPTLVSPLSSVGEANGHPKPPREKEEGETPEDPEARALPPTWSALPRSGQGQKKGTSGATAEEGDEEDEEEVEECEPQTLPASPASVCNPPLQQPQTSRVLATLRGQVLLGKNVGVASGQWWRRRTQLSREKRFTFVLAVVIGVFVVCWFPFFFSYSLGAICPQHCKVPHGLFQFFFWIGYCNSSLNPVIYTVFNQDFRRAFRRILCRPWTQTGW
T2 sequence (P22909 whole entry): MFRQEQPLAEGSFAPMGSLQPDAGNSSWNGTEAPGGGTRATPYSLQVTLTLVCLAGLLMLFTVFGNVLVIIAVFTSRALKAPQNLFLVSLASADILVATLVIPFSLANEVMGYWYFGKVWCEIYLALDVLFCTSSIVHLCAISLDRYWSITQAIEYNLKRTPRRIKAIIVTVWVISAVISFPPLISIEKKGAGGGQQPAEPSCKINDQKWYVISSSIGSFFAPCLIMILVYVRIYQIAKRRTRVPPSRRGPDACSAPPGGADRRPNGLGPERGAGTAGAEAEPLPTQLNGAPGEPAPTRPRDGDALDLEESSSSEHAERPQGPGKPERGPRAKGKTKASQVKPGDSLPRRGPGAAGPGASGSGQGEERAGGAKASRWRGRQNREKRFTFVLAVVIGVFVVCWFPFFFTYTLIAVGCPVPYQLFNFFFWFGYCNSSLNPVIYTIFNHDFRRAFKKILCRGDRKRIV

IC50 [3]: > 10 µM
IC50 [4]: > 10 µM
SMILES: CCC1CN2C(C)=Nc3c(C)nn(C)c3C2=N1 (centres undefined)
ED50 [1]: 15.5 mg/kg
ED50 [2]: 23.7 mg/kg
